How the values were obtained:
[1] = target: T1, Glucose-dependent insulinotropic receptor (Homo sapiens, UniProt Q8TDV5); experiment: Agonist activity at human GPR119 by melanophore assay; assay type: functional
T1 sequence (Q8TDV5 whole entry): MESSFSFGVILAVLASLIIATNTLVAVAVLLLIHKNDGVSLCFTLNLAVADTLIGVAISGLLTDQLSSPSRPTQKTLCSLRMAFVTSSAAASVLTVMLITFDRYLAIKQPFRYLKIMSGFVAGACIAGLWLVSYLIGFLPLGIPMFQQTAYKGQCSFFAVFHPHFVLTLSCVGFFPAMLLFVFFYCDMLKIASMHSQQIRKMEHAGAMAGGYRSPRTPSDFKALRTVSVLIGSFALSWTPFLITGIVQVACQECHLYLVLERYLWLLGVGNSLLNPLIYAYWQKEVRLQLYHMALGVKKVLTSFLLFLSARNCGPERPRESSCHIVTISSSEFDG
Summary of the method: (§1)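 Agonist EC50 measured in melanophores transfected with the human or rat GPR119 receptor sequence. Values are means of multiple determinations (n).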

[2] = target: T2, Glucose-dependent insulinotropic receptor (Homo sapiens) (UniProt Q8TDV5); experiment: Agonist activity at human GPR119 by melanophore assay relative to AR231453; assay type: functional
T2 sequence (whole entry): T1 sequence (Q8TDV5 whole entry)
Summary of the method: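 Melanophores transfected with human GPR119. Apparent Emax is the curve height normalized to the positive control AR231453, which is defined as a full agonist (100% efficacy).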

[3] = target: T3, Glucose-dependent insulinotropic receptor (Rattus norvegicus) (UniProt Q7TQN8); experiment: Selectivity ratio of EC50 for rat GPR119 to EC50 for human GPR119
T3 sequence (whole entry): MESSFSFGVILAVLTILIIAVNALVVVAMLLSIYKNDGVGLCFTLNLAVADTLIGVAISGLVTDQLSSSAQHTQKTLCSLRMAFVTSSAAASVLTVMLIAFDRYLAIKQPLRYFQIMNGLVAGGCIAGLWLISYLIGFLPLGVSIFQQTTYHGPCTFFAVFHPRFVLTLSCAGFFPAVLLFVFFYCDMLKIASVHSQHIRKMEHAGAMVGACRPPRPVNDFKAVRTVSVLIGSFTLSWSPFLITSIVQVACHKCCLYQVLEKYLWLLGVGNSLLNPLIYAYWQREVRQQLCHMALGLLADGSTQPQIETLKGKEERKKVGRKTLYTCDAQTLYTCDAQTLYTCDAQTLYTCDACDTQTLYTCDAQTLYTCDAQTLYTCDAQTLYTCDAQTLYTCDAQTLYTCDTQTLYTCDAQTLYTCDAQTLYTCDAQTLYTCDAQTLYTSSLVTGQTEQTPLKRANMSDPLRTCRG

[4] = target: T4, Glucose-dependent insulinotropic receptor (Rattus norvegicus, UniProt Q7TQN8); experiment: Agonist activity at rat GPR119 by melanophore assay; assay type: functional; summary of the method: as §1
T4 sequence (Q7TQN8 whole entry): T3 sequence (whole entry)

Structure (SMILES)	EC50 [1] [nM]	Emax [2] [%]	Ratio EC50 [3]	EC50 [4] [nM]
CCCCOC(=O)N1CCC(Oc2ncnc3c2cnn3-c2ccc(S(C)(=O)=O)cc2)CC1	7.5	79		
CS(=O)(=O)c1ccc(-n2ncc3c(OC4CCN(C(=O)OC5CCCC5)CC4)ncnc32)cc1	14.6	80	1.4	21
CC(C)(C)OC(=O)N1CCC(Sc2ncnc3c2cnn3-c2ccc(S(C)(=O)=O)cc2F)CC1	0.5	98	14.6	7.3
CC(C)(C)OC(=O)N1CCC(Oc2ncnc3c(-c4ccc(S(C)(=O)=O)cc4)noc23)CC1	0.7	100	24.3	17
CC(C)c1noc(C2CCN(c3ncnc(Nc4ccc(S(C)(=O)=O)cc4)c3[N+](=O)[O-])CC2)n1	5.1			
CC(C)(C)OC(=O)N1CCC(Oc2ncnc3c2ncn3-c2ccc(S(C)(=O)=O)cc2)CC1	33.4	95		
CC(C)(C)OC(=O)N1CCC(CNc2ncnc3c2cnn3-c2ccc(S(C)(=O)=O)cc2)CC1	265	87		
CC(C)(C)OC(=O)N1CCC(Nc2ncnc3c2cnn3-c2ccc(S(C)(=O)=O)cc2)CC1	250	101	> 40	> 10000
CCN(CC1CCN(C(=O)OC(C)(C)C)CC1)c1ncnc2c1cnn2-c1ccc(S(C)(=O)=O)cc1	6.3	67		
CC(C)(C)OC(=O)N1CCC(Oc2ncnc3c2[nH]c(=O)n3-c2ccc(S(C)(=O)=O)cc2F)CC1	0.6	64		
CC(C)COC(=O)N1CCC(Oc2ncnc3c2cnn3-c2ccc(S(C)(=O)=O)cc2)CC1	4.2	99		
CN(C)CCOC(=O)N1CCC(Oc2ncnc3c2cnn3-c2ccc(S(C)(=O)=O)cc2)CC1	> 10000			
CC(C)(C)OC(=O)N1CCC([S+]([O-])c2ncnc3c2cnn3-c2ccc(S(C)(=O)=O)cc2)CC1 (stereo not drawn)	2400			> 10000
CC(C)(C)OC(=O)N1CCC(Oc2ncnc3c2cnn3-c2ccc(S(C)(=O)=O)cc2F)CC1	0.9	79	21.8	19.6
CC(C)(C)OC(=O)N1CCC(Cc2ncnc3c2cnn3-c2ccc(S(C)(=O)=O)cc2F)CC1	3.4	72	25.9	88
CC(C)(C)COC(=O)N1CCC(Oc2ncnc3c2cnn3-c2ccc(S(C)(=O)=O)cc2)CC1	8.1	105	8	65
CCOC(=O)N1CCC(Oc2ncnc3c2cnn3-c2ccc(S(C)(=O)=O)cc2)CC1	3.8	91	13.9	53
CC(C)(C)OC(=O)N1CCC(S(=O)(=O)c2ncnc3c2cnn3-c2ccc(S(C)(=O)=O)cc2)CC1	> 10000			> 10000
CC(C)OC(=O)N1CCC(Oc2ncnc3c(-c4ccc(S(C)(=O)=O)cc4)noc23)CC1	14	65	3	40
CC(C)(C)OC(=O)N1CCC(Sc2ncnc3c2cnn3-c2ccc(S(C)(=O)=O)cc2)CC1	5.6	104	3	15.5

Further compounds by falling EC50 [1], results first:

EC50 [1] [nM]	Emax [2] [%]	Ratio EC50 [3]	EC50 [4] [nM]	Structure (SMILES)
435	71			CS(=O)(=O)c1ccc(-n2ncc3c(OC4CCN(C(=O)OC5CCOC5)CC4)ncnc32)cc1 (stereo not drawn)
116	90			Cc1nc(OC2CCN(C(=O)OC(C)(C)C)CC2)c2c(C)nn(-c3ccc(S(C)(=O)=O)cc3)c2n1
42				CC(C)c1noc(C2CCN(c3ncnc4c3cnn4-c3ccc(S(C)(=O)=O)cc3)CC2)n1
15	103	3	42	Cc1nn(-c2ccc(S(C)(=O)=O)cc2)c2ncnc(OC3CCN(C(=O)OC(C)(C)C)CC3)c12
11.6	89			CN(CC1CCN(C(=O)OC(C)(C)C)CC1)c1ncnc2c1cnn2-c1ccc(S(C)(=O)=O)cc1
7.4	103	5.7	42	CC(C)(C)OC(=O)N1CCC(Oc2ncnc3c2nnn3-c2ccc(S(C)(=O)=O)cc2)CC1
7.3	91	16.4	120	CC(C)(C)OC(=O)N1CCC(Cc2ncnc3c2cnn3-c2ccc(S(C)(=O)=O)cc2)CC1
3.5	83			CC(C)OC(=O)N1CCC(Oc2ncnc3c2cnn3-c2ccc(S(C)(=O)=O)cc2)CC1
3.4	82	77.6	264	CCN(CC1CCN(C(=O)OC(C)C)CC1)c1ncnc2c1cnn2-c1ccc(S(C)(=O)=O)cc1F
1.1	96	8.9	9.8	CC(C)(C)OC(=O)N1CCC(Oc2ncnc3c2cnn3-c2ccc(S(C)(=O)=O)cc2)CC1
0.65				CC(C)c1noc(C2CCN(c3ncnc(Nc4ccc(S(C)(=O)=O)cc4F)c3[N+](=O)[O-])CC2)n1

— ChEMBL document CHEMBL1773020, “Discovery of fused bicyclic agonists of the orphan G-protein coupled receptor GPR119 with in vivo activity in rodent models of glucose control” (Bioorg Med Chem Lett, 2011)
